Broadly, the IC50 is the midpoint of a concentration-inhibition curve. Lower therefore signals inhibition by little substance. As a reminder, the inhibition is the drop in the measured response relative to a control, in per cent. Higher therefore signals a strong effect.

The text below walks through data of ChEMBL document CHEMBL1133978, “Potent peptide alpha-ketohydroxamate inhibitors of recombinant human calpain I” (Bioorg Med Chem Lett, 2001).

Each structure is given as a SMILES string.

In assay [1] the test system is MOLT-4. The experiment in a line: Inhibition of cell permeability by measuring the spectrin breakdown product in intact MOLT-4 cells. The assay is classed as functional, cell-based. The note with it: Homo sapiens. In a few lines: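 Intact MOLT-4 cells (human leukemia T-cell line) had calpain activated with ionomycin. Cell permeability was read as inhibition of the spectrin breakdown product. Potency is reported as IC50.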

Assay [2] relates to MOLT-4. The experiment in a line: Compound was tested for inhibition of cell permeability by measuring the spectrin breakdown product in intact MOLT-4 cells at 1 uM. The assay is classed as functional. The note with it: Homo sapiens. A digest of the protocol: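 In intact MOLT-4 human leukemia T cells, calpain was activated by ionomycin. Spectrin breakdown product was measured, and inhibition is given as percent at a single 1 μM test concentration.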

As to `CONC(=O)C(=O)[C@H](Cc1ccccc1)NC(=O)[C@H](CC(C)C)NC(=O)[C@H](CC(C)C)NC(=O)OCc1ccccc1`, inhibition in the assay with MOLT-4 [1] was half-maximal at 200 nM (IC50).
The same measure, in the same setting: in the case of `CCCC[C@H](NC(=O)[C@@H](NC(=O)OCc1ccccc1)C(C)C)C(=O)C(=O)NOCc1ccccc1` it was 500 nM; in that of `CONC(=O)C(=O)[C@H](Cc1ccccc1)NC(=O)[C@H](CC(C)C)NC(=O)OCc1ccccc1`, 900 nM.
In the case of `CC(C)C[C@H](NC(=O)OCc1ccccc1)C(=O)N[C@@H](CC(C)C)C(=O)N[C@@H](Cc1ccccc1)C(=O)C(=O)NOCc1ccccc1`, the IC50 in the assay on MOLT-4 [1] was 200 nM.
Same read-out and setting: in the case of `CC(C)[C@@H](NC(=O)OCc1ccccc1)C(=O)N[C@@H](Cc1ccccc1)C(=O)C(=O)NOCc1ccccc1` it was 600 nM; in that of `CS(=O)(=O)N[C@H](COCc1ccccc1)C(=O)N[C@@H](Cc1ccccc1)C(=O)C(=O)NOCc1ccccc1`, 900 nM; in that of `CC(C)C[C@H](NC(=O)OCc1ccccc1)C(=O)N[C@@H](Cc1ccccc1)C(=O)C(=O)NOCc1ccccc1`, 600 nM.
The same measure, in the same setting: next, `CC(C)C[C@H](NC(=O)OCc1ccccc1)C(=O)N[C@@H](Cc1ccccc1)C(=O)C(=O)NOC(C)(C)C`: 3900 nM.
On the same count and under the same terms, next, `CC(C)C[C@H](NC(=O)OCc1ccccc1)C(=O)N[C@@H](Cc1ccccc1)C(=O)C(=O)NOCc1c(F)c(F)c(F)c(F)c1F`: 2900 nM.
The compound `CCONC(=O)C(=O)[C@H](Cc1ccccc1)NC(=O)[C@H](CC(C)C)NC(=O)OCc1ccccc1` came in with an IC50 in the assay on MOLT-4 [1] of 1100 nM.
`CC(C)C[C@H](NC(=O)OCc1ccccc1)C(=O)N[C@@H](Cc1ccccc1)C(=O)C(=O)NOC1CCC(C)CC1` (stereo partly specified) showed an inhibition at 1 µM in the assay with MOLT-4 [2] of 26%.
